Experimental data taken from ChEMBL document CHEMBL1914430, “Synthesis of some new 1,3,5-trisubstituted pyrazolines bearing benzene sulfonamide as anticancer and anti-inflammatory agents” (Bioorg Med Chem Lett, 2011).

Assays:
Type in all cases: functional
KM12 = assay: Anticancer activity against human KM12 cells after 48 hrs; conditions: KM12, 48 h
Outline: (§1)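 NCI Drug Evaluation Branch 60-cell-line screen across leukemia, melanoma, lung, colon, CNS, ovarian, renal, prostate and breast panels. The incubation period is 48 h. Parameters are derived from dose–response data: GI50 is the concentration giving 50% decrease in net growth, TGI is total growth inhibition, and LC50 is net 50% loss of initial cells. Values beyond the tested range are reported as greater or less than the maximum or minimum concentration.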

SNB-75 = assay: Anticancer activity against human SNB75 cells after 48 hrs; conditions: SNB-75, 48 h
Outline: (§2)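 NCI 60-line panel protocol with a 48 h incubation. Per line: GI50 = concentration giving 50% decrease in net cell growth; TGI = total growth inhibition; LC50 = net 50% loss of initial cells. When the level was not reached or was exceeded, the value is given as greater or less than the highest or lowest concentration tested.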

HOP-92 = assay: Anticancer activity against human HOP92 cells after 48 hrs; conditions: HOP-92, 48 h; outline: as §1
HOP-62 = assay: Anticancer activity against human HOP62 cells after 48 hrs; conditions: HOP-62, 48 h; outline: as §1
MDA-MB-468 = assay: Anticancer activity against human MDA-MB-468 cells after 48 hrs; conditions: MDA-MB-468, 48 h; outline: as §1
HT-29 = assay: Anticancer activity against human HT-29 cells after 48 hrs; conditions: HT-29, 48 h; outline: as §1
SW-620 = assay: Anticancer activity against human SW620 cells after 48 hrs; conditions: SW-620, 48 h; outline: as §2
EKVX = assay: Anticancer activity against human EKVX cells after 48 hrs; outline: as §1
MDA-MB-435 = assay: Anticancer activity against human MDA-MB-435 cells after 48 hrs; conditions: MDA-MB-435, 48 h; outline: as §1
[1] = Anticancer activity against human Hs 578T cells after 48 hrs; outline: as §1
SF-268 = assay: Anticancer activity against human SF268 cells after 48 hrs; conditions: SF-268, 48 h; outline: as §2
NCI-H460 = assay: Anticancer activity against human NCI-H460 cells after 48 hrs; conditions: NCI-H460, 48 h; outline: as §2
HCC 2998 = assay: Anticancer activity against human HCC2998 cells after 48 hrs; conditions: HCC 2998, 48 h; outline: as §1
SK-MEL-2 = assay: Anticancer activity against human SK-MEL-2 cells after 48 hrs; conditions: SK-MEL-2, 48 h; outline: as §2
ACHN = assay: Anticancer activity against human ACHN cells after 48 hrs; outline: as §1
OVCAR-3 = assay: Anticancer activity against human OVCAR3 cells after 48 hrs; conditions: OVCAR-3, 48 h; outline: as §2
SNB-19 = assay: Anticancer activity against human SNB19 cells after 48 hrs; conditions: SNB-19, 48 h; outline: as §2
SN12C = assay: Anticancer activity against human SN12C cells after 48 hrs; outline: as §2
DU-145 = assay: Anticancer activity against human DU145 cells after 48 hrs; conditions: DU-145, 48 h; outline: as §1
MCF7 = assay: Anticancer activity against human MCF7 cells after 48 hrs; conditions: MCF7, 48 h; outline: as §1
IGROV-1 = assay: Anticancer activity against human IGROV1 cells after 48 hrs; conditions: IGROV-1, 48 h; outline: as §1
BT-549 = assay: Anticancer activity against human BT549 cells after 48 hrs; conditions: BT-549, 48 h; outline: as §1
SF-539 = assay: Anticancer activity against human SF539 cells after 48 hrs; conditions: SF-539, 48 h; outline: as §2
SK-MEL-5 = assay: Anticancer activity against human SK-MEL-5 cells after 48 hrs; conditions: SK-MEL-5, 48 h; outline: as §2
UACC-62 = assay: Anticancer activity against human UACC62 cells after 48 hrs; conditions: UACC-62, 48 h
Outline: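 NCI ~60 human tumour cell line panel with a 48 h incubation. GI50 is the concentration giving a 50% fall in net growth, TGI gives total growth inhibition, and LC50 gives a net 50% loss of initial cells. An effect not reached or exceeded is reported as greater or less than the highest or lowest concentration tested.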

RPMI-8226 = assay: Anticancer activity against human RPMI8226 cells after 48 hrs; conditions: RPMI-8226, 48 h; outline: as §2
Malme-3M = assay: Anticancer activity against human MALME-3M cells after 48 hrs; outline: as §1
OVCAR-4 = assay: Anticancer activity against human OVCAR4 cells after 48 hrs; conditions: OVCAR-4, 48 h; outline: as §2
HCT-15 = assay: Anticancer activity against human HCT15 cells after 48 hrs; conditions: HCT-15, 48 h; outline: as §1
CCRF-CEM = assay: Anticancer activity against human CCRF-CEM cells after 48 hrs; outline: as §1
NCI-H23 = assay: Anticancer activity against human NCI-H23 cells after 48 hrs; conditions: NCI-H23, 48 h; outline: as §2
RXF 393 = assay: Anticancer activity against human RXF393 cells after 48 hrs; conditions: RXF 393, 48 h; outline: as §2
[2] = read-out: LC50 (the source's name)

SMILES: Cc1cc(O)c(C2=NN(c3ccc(S(N)(=O)=O)cc3)C(c3ccccc3Cl)C2)cc1Cl (configuration not stated)
- GI50 (KM12): 1.98 µM
- TGI (KM12): 3.66 µM
- GI50 (SNB-75): 2.23 µM
- TGI (SNB-75): 8.83 µM
- CC50 (SNB-75; [2]): 63.6 µM
- GI50 (HOP-92): 1.94 µM
- TGI (HOP-92): 6.32 µM
- CC50 (HOP-92; [2]): 3.12 µM
- GI50 (HOP-62): 2.03 µM
- LC50 (concentration for 50% net loss of initial cells) (HOP-62): 8.53 µM
- TGI (HOP-62): 4.16 µM
- GI50 (MDA-MB-468): 2.22 µM
- TGI (MDA-MB-468): 4.74 µM
- CC50 (MDA-MB-468; [2]): > 100 µM
- GI50 (HT-29): 1.92 µM
- TGI (HT-29): 3.63 µM
- CC50 (HT-29; [2]): 6.83 µM
- GI50 (SW-620): 1.97 µM
- TGI (SW-620): 4.1 µM
- GI50 (EKVX): 1.95 µM
- TGI (EKVX): 4.6 µM
- CC50 (EKVX; [2]): > 100 µM
- GI50 (MDA-MB-435): 1.85 µM
- TGI (MDA-MB-435): 3.92 µM
- CC50 (MDA-MB-435; [2]): 8.32 µM
- GI50 [1]: 3.28 µM
- CC50 [1, 2]: > 100 µM
- GI50 (SF-268): 1.92 µM
- TGI (SF-268): 3.72 µM
- GI50 (NCI-H460): 2.16 µM
- LC50 (50% lethal concentration) (NCI-H460): 8.21 µM
- TGI (NCI-H460): 4.21 µM
- GI50 (HCC 2998): 2.1 µM
- LC50 (net 50% loss of initial cells) (HCC 2998): 7.3 µM
- TGI (HCC 2998): 3.91 µM
- GI50 (SK-MEL-2): 11.9 µM
- LC50 (SK-MEL-2): 81.1 µM
- TGI (SK-MEL-2): 31 µM
- GI50 (ACHN): 3.34 µM
- TGI (ACHN): 11 µM
- CC50 (ACHN; [2]): 34.3 µM
- GI50 (OVCAR-3): 1.89 µM
- LC50 (concentration giving 50% net loss of initial cells) (OVCAR-3): 6.77 µM
- TGI (OVCAR-3): 3.58 µM
- GI50 (SNB-19): 3.54 µM
- TGI (SNB-19): 16.3 µM
- CC50 (SNB-19; [2]): 92.3 µM
- GI50 (SN12C): 2.55 µM
- LC50 (SN12C): 29.4 µM
- TGI (SN12C): 6.32 µM
- GI50 (DU-145): 2.01 µM
- LC50 (concentration causing net 50% loss of initial cells) (DU-145): 7.35 µM
- TGI (DU-145): 3.85 µM
- GI50 (MCF7): 1.75 µM
- LC50 (MCF7): 6.35 µM
- TGI (MCF7): 3.33 µM
- GI50 (IGROV-1): 2.58 µM
- LC50 (net 50% loss of initial cells) (IGROV-1): 47.2 µM
- TGI (IGROV-1): 14 µM
- GI50 (BT-549): 2.16 µM
- TGI (BT-549): 4.74 µM
- CC50 (BT-549; [2]): 18.3 µM
- GI50 (SF-539): 1.79 µM
- LC50 (concentration causing net 50% loss of initial cells) (SF-539): 5.9 µM
- TGI (SF-539): 3.25 µM
- GI50 (SK-MEL-5): 3.85 µM
- LC50 (SK-MEL-5): 36 µM
- TGI (SK-MEL-5): 12.3 µM
- GI50 (UACC-62): 3.71 µM
- LC50 (UACC-62): 43.4 µM
- TGI (UACC-62): 14.4 µM
- GI50 (RPMI-8226): 2.97 µM
- LC50 (concentration for net 50% loss of initial cells) (RPMI-8226): > 100 µM
- TGI (RPMI-8226): 8.35 µM
- GI50 (Malme-3M): 2.62 µM
- TGI (Malme-3M): 6.46 µM
- CC50 (Malme-3M; [2]): > 100 µM
- GI50 (OVCAR-4): 2.73 µM
- LC50 (OVCAR-4): 40 µM
- TGI (OVCAR-4): 8.48 µM
- GI50 (HCT-15): 3.69 µM
- TGI (HCT-15): 16.6 µM
- CC50 (HCT-15; [2]): > 100 µM
- GI50 (CCRF-CEM): 4.81 µM
- LC50 (concentration causing net 50% loss of initial cells) (CCRF-CEM): > 100 µM
- TGI (CCRF-CEM): > 100 µM
- GI50 (NCI-H23): 1.79 µM
- LC50 (concentration killing 50% of initial cells) (NCI-H23): 7.13 µM
- TGI (NCI-H23): 3.58 µM
- GI50 (RXF 393): 3.09 µM
- LC50 (RXF 393): > 100 µM
- TGI (RXF 393): 8.22 µM
